Data published in ChEMBL document CHEMBL2086252, “Syntheses and evaluation of anticonvulsant activity of novel branched alkyl carbamates” (J Med Chem, 2012).
Calls of active or inactive are those of the source. The calls are words filed in the database; no cut-off is given here.

How the values were obtained:
Rattus norvegicus [1] = experiment: Neurotoxicity in pilocarpine-induced status epilepticus Sprague-Dawley albino rat model assessed as minimal motor impairment at 100 mg/kg, ip after 1 hr by rotarod test; type: toxicity, organism-based; set-up: dose 100 mg/kg, route intraperitoneal; conditions: in vivo
Mus musculus [2] = experiment: Anticonvulsant activity in albino CF1 mouse assessed as protection against maximal electroshock-induced seizures at 300 mg/kg, ip after 4 hrs; type: functional, organism-based; set-up: dose 300 mg/kg
Method in brief: (§1)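 Mice dosed ip at 30, 100 or 300 mg/kg, then tested 0.5 h and 4 h after administration in the MES or scMet test. Protection was recorded as animals protected over animals tested. Neurotoxicity was recorded as motor impairment or sedation, as animals affected over animals tested.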

Rattus norvegicus [3] = experiment: Neurotoxicity in pilocarpine-induced status epilepticus Sprague-Dawley albino rat model assessed as minimal motor impairment at 100 mg/kg, ip after 4 hrs by rotarod test; type: toxicity, organism-based; set-up: dose 100 mg/kg, route intraperitoneal; conditions: in vivo
Rattus norvegicus [4] = experiment: Anticonvulsant activity in Sprague-Dawley albino rat assessed as protection against maximal electroshock-induced seizures at 30 mg/kg, po after 2 hrs; type: functional, organism-based; set-up: dose 30 mg/kg
Method in brief: (§2)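 Rats dosed orally. Anti-MES protection was scored as animals protected over animals tested at each time after dosing. Neurotoxicity was scored as motor impairment or sedation, as animals affected over animals tested.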

Rattus norvegicus [5] = experiment: Anticonvulsant activity in Sprague-Dawley albino rat assessed as protection against maximal electroshock-induced seizures at 30 mg/kg, po after 1 hr; type: functional, organism-based; set-up: dose 30 mg/kg; method in brief: as §2
Mus musculus [6] = experiment: Anticonvulsant activity in albino CF1 mouse assessed as protection against maximal electroshock-induced seizures at 30 mg/kg, ip after 0.5 hrs; type: functional, organism-based; set-up: dose 30 mg/kg; method in brief: as §1
Rattus norvegicus [7] = experiment: Neurotoxicity in pilocarpine-induced status epilepticus Sprague-Dawley albino rat model assessed as minimal motor impairment at 300 mg/kg, ip after 0.25 hr by rotarod test; type: toxicity, organism-based; set-up: dose 300 mg/kg, route intraperitoneal; conditions: in vivo
Method in brief: (§3)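 Rat pilocarpine status epilepticus model: test carbamate given at 0 or 30 min after the first observed Racine stage 3 motor seizure, which marks SE onset. Neurotoxicity was scored within the same model.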

Mus musculus [8] = experiment: Anticonvulsant activity in albino CF1 mouse assessed as protection against subcutaneous metrazol-induced seizures at 300 mg/kg, ip after 4 hrs; type: functional, organism-based; set-up: dose 300 mg/kg; method in brief: as §1
Mus musculus [9] = experiment: Anticonvulsant activity in albino CF1 mouse assessed as protection against subcutaneous metrazol-induced seizures at 30 mg/kg, ip after 0.5 hrs; type: functional, organism-based; set-up: dose 30 mg/kg; method in brief: as §1
Rattus norvegicus [10] = experiment: Neurotoxicity in pilocarpine-induced status epilepticus Sprague-Dawley albino rat model assessed as minimal motor impairment at 100 mg/kg, ip after 2 hrs by rotarod test; type: toxicity, organism-based; set-up: dose 100 mg/kg, route intraperitoneal; conditions: in vivo
Rattus norvegicus [11] = experiment: Anticonvulsant activity in Sprague-Dawley albino rat assessed as protection against maximal electroshock-induced seizures at 30 mg/kg, po after 30 mins; type: functional, organism-based; set-up: dose 30 mg/kg; method in brief: as §2
Mus musculus [12] = experiment: Neurotoxicity in albino CF1 mouse assessed as minimal motor impairment at 300 mg/kg, ip after 4 hrs by rotarod test; type: toxicity, organism-based; set-up: dose 300 mg/kg, route intraperitoneal; conditions: in vivo; method in brief: as §1
Rattus norvegicus [13] = experiment: Neurotoxicity in pilocarpine-induced status epilepticus Sprague-Dawley albino rat model assessed as minimal motor impairment at 300 mg/kg, ip after 0.5 hrs by rotarod test; type: toxicity, organism-based; set-up: dose 300 mg/kg, route intraperitoneal; conditions: in vivo; method in brief: as §3
Mus musculus [14] = experiment: Neurotoxicity in albino CF1 mouse assessed as minimal motor impairment at 30 mg/kg, ip after 4 hrs by rotarod test; type: toxicity, organism-based; set-up: dose 30 mg/kg, route intraperitoneal; conditions: in vivo; method in brief: as §1
Rattus norvegicus [15] = experiment: Neurotoxicity in pilocarpine-induced status epilepticus Sprague-Dawley albino rat model assessed as minimal motor impairment at 100 mg/kg, ip after 0.25 hr by rotarod test; type: toxicity, organism-based; set-up: dose 100 mg/kg, route intraperitoneal; conditions: in vivo
Mus musculus [16] = experiment: Anticonvulsant activity in albino CF1 mouse assessed as protection against maximal electroshock-induced seizures at 30 mg/kg, ip after 4 hrs; type: functional, organism-based; set-up: dose 30 mg/kg; method in brief: as §1
Mus musculus [17] = experiment: Neurotoxicity in albino CF1 mouse assessed as minimal motor impairment at 100 mg/kg, ip after 0.5 hrs by rotarod test; type: toxicity, organism-based; set-up: dose 100 mg/kg, route intraperitoneal; conditions: in vivo; method in brief: as §1
Mus musculus [18] = experiment: Anticonvulsant activity in albino CF1 mouse assessed as protection against subcutaneous metrazol-induced seizures at 100 mg/kg, ip after 0.5 hrs; type: functional, organism-based; set-up: dose 100 mg/kg; method in brief: as §1
Mus musculus [19] = experiment: Anticonvulsant activity in albino CF1 mouse assessed as protection against subcutaneous metrazol-induced seizures at 100 mg/kg, ip after 4 hrs; type: functional, organism-based; set-up: dose 100 mg/kg; method in brief: as §1
Mus musculus [20] = experiment: Anticonvulsant activity in albino CF1 mouse assessed as protection against subcutaneous metrazol-induced seizures at 30 mg/kg, ip after 4 hrs; type: functional, organism-based; set-up: dose 30 mg/kg; method in brief: as §1
Mus musculus [21] = experiment: Anticonvulsant activity in albino CF1 mouse assessed as protection against subcutaneous metrazol-induced seizures at 300 mg/kg, ip after 0.5 hrs; type: functional, organism-based; set-up: dose 300 mg/kg; method in brief: as §1
Rattus norvegicus [22] = experiment: Neurotoxicity in pilocarpine-induced status epilepticus Sprague-Dawley albino rat model assessed as minimal motor impairment at 300 mg/kg, ip after 2 hrs by rotarod test; type: toxicity, organism-based; set-up: dose 300 mg/kg, route intraperitoneal; conditions: in vivo; method in brief: as §3
Rattus norvegicus [23] = experiment: Neurotoxicity in Sprague-Dawley albino rat assessed as minimal motor impairment at 30 mg/kg, po by rotarod test; type: toxicity, organism-based; set-up: dose 30 mg/kg, route oral; conditions: in vivo; method in brief: as §2
Mus musculus [24] = experiment: Anticonvulsant activity in albino CF1 mouse assessed as protection against maximal electroshock-induced seizures at 100 mg/kg, ip after 4 hrs; type: functional, organism-based; set-up: dose 100 mg/kg; method in brief: as §1
Rattus norvegicus [25] = experiment: Neurotoxicity in pilocarpine-induced status epilepticus Sprague-Dawley albino rat model assessed as minimal motor impairment at 100 mg/kg, ip after 0.5 hrs by rotarod test; type: toxicity, organism-based; set-up: dose 100 mg/kg, route intraperitoneal; conditions: in vivo
Mus musculus [26] = experiment: Anticonvulsant activity in albino CF1 mouse assessed as protection against maximal electroshock-induced seizures at 100 mg/kg, ip after 0.5 hrs; type: functional, organism-based; set-up: dose 100 mg/kg; method in brief: as §1
Rattus norvegicus [27] = experiment: Neurotoxicity in pilocarpine-induced status epilepticus Sprague-Dawley albino rat model assessed as minimal motor impairment at 300 mg/kg, ip after 1 hr by rotarod test; type: toxicity, organism-based; set-up: dose 300 mg/kg, route intraperitoneal; conditions: in vivo; method in brief: as §3
Rattus norvegicus [28] = experiment: Anticonvulsant activity in Sprague-Dawley albino rat assessed as protection against pilocarpine-induced status epilepticus at 200 mg/kg, ip; type: functional, organism-based; set-up: dose 200 mg/kg
Method in brief: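 Pilocarpine status epilepticus model in rats. Number and severity of convulsive seizures were observed behaviourally.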

Mus musculus [29] = experiment: Neurotoxicity in albino CF1 mouse assessed as minimal motor impairment at 100 mg/kg, ip after 4 hrs by rotarod test; type: toxicity, organism-based; set-up: dose 100 mg/kg, route intraperitoneal; conditions: in vivo; method in brief: as §1
Mus musculus [30] = experiment: Neurotoxicity in albino CF1 mouse assessed as minimal motor impairment at 300 mg/kg, ip after 0.5 hrs by rotarod test; type: toxicity, organism-based; set-up: dose 300 mg/kg, route intraperitoneal; conditions: in vivo; method in brief: as §1
Mus musculus [31] = experiment: Neurotoxicity in albino CF1 mouse assessed as minimal motor impairment at 30 mg/kg, ip after 0.5 hrs by rotarod test; type: toxicity, organism-based; set-up: dose 30 mg/kg, route intraperitoneal; conditions: in vivo; method in brief: as §1
Mus musculus [32] = experiment: Anticonvulsant activity in albino CF1 mouse assessed as protection against maximal electroshock-induced seizures at 300 mg/kg, ip after 0.5 hrs; type: functional, organism-based; set-up: dose 300 mg/kg; method in brief: as §1
Rattus norvegicus [33] = experiment: Anticonvulsant activity in Sprague-Dawley albino rat assessed as protection against pilocarpine-induced status epilepticus at 130 mg/kg, ip administered 0 and 30 mins after status epilepticus onset
Rattus norvegicus [34] = experiment: Neurotoxicity in pilocarpine-induced status epilepticus Sprague-Dawley albino rat model assessed as minimal motor impairment at 30 mg/kg, ip after 0.5 hrs by rotarod test; type: toxicity, organism-based; set-up: dose 30 mg/kg, route intraperitoneal; conditions: in vivo; method in brief: as §3
Rattus norvegicus [35] = experiment: Anticonvulsant activity in Sprague-Dawley albino rat assessed as protection against maximal electroshock-induced seizures at 30 mg/kg, po after 4 hrs; type: functional, organism-based; set-up: dose 30 mg/kg; method in brief: as §2
Rattus norvegicus [36] = experiment: Neurotoxicity in pilocarpine-induced status epilepticus Sprague-Dawley albino rat model assessed as minimal motor impairment at 30 mg/kg, ip after 0.25 hr by rotarod test; type: toxicity, organism-based; set-up: dose 30 mg/kg, route intraperitoneal; conditions: in vivo; method in brief: as §3
Rattus norvegicus [37] = experiment: Anticonvulsant activity in Sprague-Dawley albino rat assessed as protection against maximal electroshock-induced seizures at 30 mg/kg, po after 15 mins; type: functional, organism-based; set-up: dose 30 mg/kg; method in brief: as §2
Rattus norvegicus [38] = experiment: Neurotoxicity in pilocarpine-induced status epilepticus Sprague-Dawley albino rat model assessed as minimal motor impairment at 30 mg/kg, ip after 2 hrs by rotarod test; type: toxicity, organism-based; set-up: dose 30 mg/kg, route intraperitoneal; conditions: in vivo; method in brief: as §3
Rattus norvegicus [39] = experiment: Neurotoxicity in pilocarpine-induced status epilepticus Sprague-Dawley albino rat model assessed as minimal motor impairment at 30 mg/kg, ip after 1 hr by rotarod test; type: toxicity, organism-based; set-up: dose 30 mg/kg, route intraperitoneal; conditions: in vivo; method in brief: as §3
Rattus norvegicus [40] = experiment: Neurotoxicity in pilocarpine-induced status epilepticus Sprague-Dawley albino rat model assessed as minimal motor impairment at 30 mg/kg, ip after 4 hrs by rotarod test; type: toxicity, organism-based; set-up: dose 30 mg/kg, route intraperitoneal; conditions: in vivo; method in brief: as §3
Rattus norvegicus [41] = experiment: Neurotoxicity in pilocarpine-induced status epilepticus Sprague-Dawley albino rat model assessed as minimal motor impairment at 300 mg/kg, ip after 4 hrs by rotarod test; type: toxicity, organism-based; set-up: dose 300 mg/kg, route intraperitoneal; conditions: in vivo; method in brief: as §3

SMILES	Activity (Rattus norvegicus [1])	Activity (Mus musculus [2])	Activity (Rattus norvegicus [3])	Activity (Rattus norvegicus [4])	Activity (Mus musculus [6])	Activity (Rattus norvegicus [7])	Activity (Mus musculus [8])	Activity (Mus musculus [9])	Activity (Rattus norvegicus [10])	Activity (Rattus norvegicus [11])	Activity (Mus musculus [12])	Activity (Rattus norvegicus [13])	Activity (Mus musculus [14])	Activity (Rattus norvegicus [15])	Activity (Mus musculus [16])	Activity (Mus musculus [17])	Activity (Mus musculus [18])	Activity (Mus musculus [19])	Activity (Mus musculus [20])	Activity (Mus musculus [21])	also measured
CC(C)(C)COC(N)=O	Non-toxic	inactive	Non-toxic	inactive	inactive	Toxic	inactive	inactive	Non-toxic	inactive	Non-toxic	Toxic	Non-toxic	Non-toxic	inactive	Non-toxic	inactive	inactive	inactive	inactive	Activity (Rattus norvegicus [5]): inactive; Activity (Rattus norvegicus [22]): Toxic; Activity (Rattus norvegicus [23]): Non-toxic; Activity (Mus musculus [24]): inactive; Activity (Rattus norvegicus [25]): Non-toxic; Activity (Mus musculus [26]): inactive; Activity (Rattus norvegicus [27]): Toxic; Activity (Rattus norvegicus [28]): Active; Activity (Mus musculus [29]): Non-toxic; Activity (Mus musculus [30]): Non-toxic; Activity (Mus musculus [31]): Non-toxic; Activity (Mus musculus [32]): inactive
CC1(C)C(COC(N)=O)C1(C)C	Toxic	inactive	Non-toxic	inactive	inactive	Toxic	inactive	inactive	Non-toxic	inactive	Non-toxic	Toxic	Non-toxic	Toxic	inactive	Non-toxic	inactive	inactive	inactive	Active	Activity (Rattus norvegicus [33]): inactive; Activity (Rattus norvegicus [34]): Non-toxic; Activity (Rattus norvegicus [35]): inactive; Activity (Rattus norvegicus [22]): Toxic; Activity (Rattus norvegicus [36]): Non-toxic; Activity (Rattus norvegicus [23]): Non-toxic; Activity (Rattus norvegicus [37]): inactive; Activity (Rattus norvegicus [38]): Non-toxic; Activity (Mus musculus [24]): inactive; Activity (Rattus norvegicus [39]): Non-toxic; Activity (Rattus norvegicus [40]): Non-toxic; Activity (Rattus norvegicus [25]): Toxic; Activity (Rattus norvegicus [27]): Toxic; Activity (Mus musculus [29]): Non-toxic; Activity (Mus musculus [30]): Toxic; Activity (Rattus norvegicus [41]): Non-toxic; Activity (Mus musculus [31]): Non-toxic; Activity (Mus musculus [32]): Active
